In PMC5218545 (Angewandte Chemie (International ed. in English), 2016):

Key:
Assay type in all cases: biochemical
[1] = target: T1, recombinant purified enzyme 15-LOX-1 (Homo sapiens, UniProt P16050); assay: ABPP two-step labeling of recombinant purified 15-LOX-1; details: 10 min incubation with inhibitor, then 2 min with probe N144
T1 sequence (P16050 1-662): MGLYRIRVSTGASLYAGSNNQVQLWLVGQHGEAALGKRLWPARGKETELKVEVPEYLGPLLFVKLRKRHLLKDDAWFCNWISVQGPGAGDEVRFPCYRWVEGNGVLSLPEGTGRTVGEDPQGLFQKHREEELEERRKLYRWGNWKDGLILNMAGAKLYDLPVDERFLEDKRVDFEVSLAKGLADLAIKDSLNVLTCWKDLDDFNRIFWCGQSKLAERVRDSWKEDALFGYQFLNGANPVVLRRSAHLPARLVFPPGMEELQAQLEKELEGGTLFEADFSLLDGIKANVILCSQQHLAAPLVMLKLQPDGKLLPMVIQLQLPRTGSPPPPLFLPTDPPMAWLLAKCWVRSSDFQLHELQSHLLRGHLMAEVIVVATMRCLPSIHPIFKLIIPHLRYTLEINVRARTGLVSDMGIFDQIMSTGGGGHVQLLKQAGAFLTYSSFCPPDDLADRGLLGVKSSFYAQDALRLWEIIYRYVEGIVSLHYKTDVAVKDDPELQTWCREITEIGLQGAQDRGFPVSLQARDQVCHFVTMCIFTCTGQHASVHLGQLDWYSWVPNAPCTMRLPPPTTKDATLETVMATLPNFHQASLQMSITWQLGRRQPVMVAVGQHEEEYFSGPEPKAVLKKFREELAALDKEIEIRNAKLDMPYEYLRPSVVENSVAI
How it was run: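 Recombinant purified human 15-LOX-1 preincubated 10 min with a reversible 15-LOX-1 inhibitor or a 5-LOX inhibitor as control. Then 2 min with an alkene-tagged bis-alkyne probe. Biotinyl phenyl boronic acid was attached to the terminal alkene by oxidative Heck reaction. Equal enzyme amounts were run on Western blot and detected by HRP-streptavidin luminescence, alongside Coomassie staining and no-probe controls.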

[2] = target: T2, 15-LOX-1 in tissue lysates from different mice organs (Mus musculus, UniProt P39654); assay: Activity-based labeling in mouse tissue lysates; details: inhibitor 90 μM, three characteristic bands
T2 sequence (P39654 1-663): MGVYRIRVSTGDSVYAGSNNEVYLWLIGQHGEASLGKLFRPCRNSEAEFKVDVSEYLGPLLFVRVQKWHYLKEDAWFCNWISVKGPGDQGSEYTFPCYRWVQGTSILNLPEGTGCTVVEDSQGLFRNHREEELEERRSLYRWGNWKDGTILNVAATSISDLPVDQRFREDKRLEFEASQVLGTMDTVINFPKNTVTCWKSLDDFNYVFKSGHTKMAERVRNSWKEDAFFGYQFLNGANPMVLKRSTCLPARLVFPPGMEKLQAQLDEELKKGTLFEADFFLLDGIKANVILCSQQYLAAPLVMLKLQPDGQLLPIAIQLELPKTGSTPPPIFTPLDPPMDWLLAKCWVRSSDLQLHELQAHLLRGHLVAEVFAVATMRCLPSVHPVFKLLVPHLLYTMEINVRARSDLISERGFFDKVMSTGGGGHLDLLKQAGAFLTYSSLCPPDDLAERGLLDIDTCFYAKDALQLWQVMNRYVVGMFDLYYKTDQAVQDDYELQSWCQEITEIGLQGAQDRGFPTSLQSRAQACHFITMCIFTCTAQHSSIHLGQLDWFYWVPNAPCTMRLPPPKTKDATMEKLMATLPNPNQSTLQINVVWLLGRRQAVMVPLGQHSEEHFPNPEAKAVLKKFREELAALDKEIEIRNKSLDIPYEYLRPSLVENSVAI
How it was run: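 Mouse heart tissue lysate: endogenous enzyme preincubated with inhibitors at 90 μM, then labeled with an alkene-tagged bis-alkyne probe. The probe was biotinylated by oxidative Heck coupling with biotinyl phenyl boronic acid. Labeled proteins were detected on blot with HRP-conjugated streptavidin luminescence.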

[3] = target: T3, endogenous 15-LOX-1 in HeLa cell lysate (Homo sapiens, UniProt P16050); assay: Activity-based labeling in HeLa cell lysate; details: inhibitor 90 μM; bands also characterized by the 15-LOX-1 antibody
T3 sequence (P16050 1-662): T1 sequence (P16050 1-662)
How it was run: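 HeLa cell lysate: endogenous enzyme preincubated with inhibitors at 90 μM, then labeled with an alkene-tagged bis-alkyne probe. Biotinylation by oxidative Heck reaction with biotinyl phenyl boronic acid. Blots were first probed with 15-LOX antibody, then stripped and developed with HRP-conjugated streptavidin by on-blot luminescence. Included no-probe controls.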

For `c1ccc2c(c1)SCc1c-2[nH]c2ccccc12` [PD-146176], the “effect of inhibitor pre-incubation on N144 labeling of recombinant 15-LOX-1” value [1] was “labeling was clearly inhibited”, the “effect of inhibitor on N144 labeling in mouse heart lysate” value [2] was “reduced labeling” and the “effect of inhibitor on N144 labeling in HeLa cell lysates” value [3] was “decrease of the labeling”.
In the case of `CC(c1cc2ccccc2s1)N(O)C(N)=O` (stereo not shown) [Zileuton], the “effect of inhibitor pre-incubation on N144 labeling of recombinant 15-LOX-1” value [1] is reported as “did not affect the labeling”.
